Test results taken from ChEMBL document CHEMBL4689842, “EUbOPEN Chemogenomics Library wave 1” (2021).

How the values were obtained:
Fibroblast = assay: Incucyte cell viability with human fibroblast; assay type: toxicity, cell-based; details: 10 µM, compound concentration 10 uM; further: filed as whole numbers so only -1 and 0 and 1 occur
U2OS = assay: Multiplex assay against U2OS; assay type: toxicity, cell-based; details: human
Outline: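 Live cells were stained at seeding with Hoechst33342, BioTracker Green Microtubule Cytoskeleton Dye, MitoTracker Red and Annexin V Alexa Fluor 680. Following compound addition, they were imaged on a CQ1 microscope at 37°C and 5% CO2 and gated by CellPathfinder machine learning into Hoechst high-intensity objects or normal cells, with normal cells split into healthy, pyknosed or fragmented nuclei and pyknosed cells into mitotic or apoptotic. Tubulin, mitochondrial-mass and membrane-permeability phenotypes are per cents of healthy-nucleus cells.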

[1] = 12 h, 1 µM, compound concentration 1 uM, replicate 1
[2] = 12 h, 1 µM, compound concentration 1 uM, replicate 2
[3] = 12 h, 10 µM, compound concentration 10 uM, replicate 1
[4] = 12 h, 10 µM, compound concentration 10 uM, replicate 2
[5] = 24 h, 1 µM, compound concentration 1 uM, replicate 1
[6] = 24 h, 1 µM, compound concentration 1 uM, replicate 2
[7] = 24 h, 10 µM, compound concentration 10 uM, replicate 1
[8] = 24 h, 10 µM, compound concentration 10 uM, replicate 2
[9] = 48 h, 1 µM, compound concentration 1 uM, replicate 1
[10] = 48 h, 1 µM, compound concentration 1 uM, replicate 2
[11] = 48 h, 10 µM, compound concentration 10 uM, replicate 1
[12] = 48 h, 10 µM, compound concentration 10 uM, replicate 2

SMILES: N#Cc1cccc(C(=O)Nc2cc(-c3ccccc3)nn2-c2ccccc2)c1
- Growth Rate (Fibroblast; 0 h, replicate number 1, timepoint 0 hours): 0
- Growth Rate (Fibroblast; 6 h, replicate number 1, timepoint 6 hours): 0
- Growth Rate (Fibroblast; 12 h, replicate number 1, timepoint 12 hours): 0
- Growth Rate (Fibroblast; 18 h, replicate number 1, timepoint 18 hours): 0
- Growth Rate (Fibroblast; 18 h, replicate number 2, timepoint 18 hours): 1
- Growth Rate (Fibroblast; 24 h, replicate number 1, timepoint 24 hours): 0
- Growth Rate (Fibroblast; 24 h, replicate number 2, timepoint 24 hours): 1
- Population Apoptotic (%) (U2OS; [1]): 33%
- Population Fragmented Nuclei (%) (U2OS; [1]): 14%
- Population Healthy Nuclei (%) (U2OS; [1]): 73%
- Population Hoechst High Intensity Objects (%) (U2OS; [1]): 9%
- Population Membrane Permeable-Phenotype (%) (U2OS; [1]): 2%
- Population Mitotic Cells (%) (U2OS; [1]): 66%
- Population Normal (%) (U2OS; [1]): 90%
- Population Pyknosed Nuclei (%) (U2OS; [1]): 12%
- Population Tubulin-Different-Phenotype (%) (U2OS; [1]): 13%
- Total Cell Count (U2OS; [1]): 109
- Population Apoptotic (%) (U2OS; [2]): 16%
- Population Fragmented Nuclei (%) (U2OS; [2]): 5%
- Population Healthy Nuclei (%) (U2OS; [2]): 84%
- Population Hoechst High Intensity Objects (%) (U2OS; [2]): 3%
- Population Membrane Permeable-Phenotype (%) (U2OS; [2]): 6%
- Population Mitochondria Different-Phenotype (%) (U2OS; [2]): 8%
- Population Mitotic Cells (%) (U2OS; [2]): 83%
- Population Normal (%) (U2OS; [2]): 96%
- Population Pyknosed Nuclei (%) (U2OS; [2]): 10%
- Population Tubulin-Different-Phenotype (%) (U2OS; [2]): 16%
- Total Cell Count (U2OS; [2]): 59
- Population Apoptotic (%) (U2OS; [3]): 50%
- Population Fragmented Nuclei (%) (U2OS; [3]): 14%
- Population Healthy Nuclei (%) (U2OS; [3]): 69%
- Population Hoechst High Intensity Objects (%) (U2OS; [3]): 6%
- Population Membrane Permeable-Phenotype (%) (U2OS; [3]): 22%
- Population Mitochondria Different-Phenotype (%) (U2OS; [3]): 86%
- Population Mitotic Cells (%) (U2OS; [3]): 50%
- Population Normal (%) (U2OS; [3]): 93%
- Population Pyknosed Nuclei (%) (U2OS; [3]): 15%
- Population Tubulin-Different-Phenotype (%) (U2OS; [3]): 100%
- Total Cell Count (U2OS; [3]): 121
- Population Apoptotic (%) (U2OS; [4]): 45%
- Population Fragmented Nuclei (%) (U2OS; [4]): 9%
- Population Healthy Nuclei (%) (U2OS; [4]): 60%
- Population Hoechst High Intensity Objects (%) (U2OS; [4]): 9%
- Population Membrane Permeable-Phenotype (%) (U2OS; [4]): 15%
- Population Mitochondria Different-Phenotype (%) (U2OS; [4]): 84%
- Population Mitotic Cells (%) (U2OS; [4]): 55%
- Population Normal (%) (U2OS; [4]): 90%
- Population Pyknosed Nuclei (%) (U2OS; [4]): 30%
- Population Tubulin-Different-Phenotype (%) (U2OS; [4]): 97%
- Total Cell Count (U2OS; [4]): 72
- Population Apoptotic (%) (U2OS; [5]): 23%
- Population Fragmented Nuclei (%) (U2OS; [5]): 13%
- Population Healthy Nuclei (%) (U2OS; [5]): 76%
- Population Hoechst High Intensity Objects (%) (U2OS; [5]): 11%
- Population Mitochondria Different-Phenotype (%) (U2OS; [5]): 5%
- Population Mitotic Cells (%) (U2OS; [5]): 76%
- Population Normal (%) (U2OS; [5]): 88%
- Population Tubulin-Different-Phenotype (%) (U2OS; [5]): 3%
- Total Cell Count (U2OS; [5]): 137
- Population Apoptotic (%) (U2OS; [6]): 14%
- Population Fragmented Nuclei (%) (U2OS; [6]): 3%
- Population Healthy Nuclei (%) (U2OS; [6]): 86%
- Population Hoechst High Intensity Objects (%) (U2OS; [6]): 4%
- Population Membrane Permeable-Phenotype (%) (U2OS; [6]): 1%
- Population Mitochondria Different-Phenotype (%) (U2OS; [6]): 8%
- Population Mitotic Cells (%) (U2OS; [6]): 85%
- Population Normal (%) (U2OS; [6]): 95%
- Population Pyknosed Nuclei (%) (U2OS; [6]): 10%
- Population Tubulin-Different-Phenotype (%) (U2OS; [6]): 7%
- Total Cell Count (U2OS; [6]): 68
- Population Apoptotic (%) (U2OS; [7]): 35%
- Population Fragmented Nuclei (%) (U2OS; [7]): 19%
- Population Healthy Nuclei (%) (U2OS; [7]): 55%
- Population Hoechst High Intensity Objects (%) (U2OS; [7]): 8%
- Population Membrane Permeable-Phenotype (%) (U2OS; [7]): 33%
- Population Mitochondria Different-Phenotype (%) (U2OS; [7]): 78%
- Population Mitotic Cells (%) (U2OS; [7]): 64%
- Population Normal (%) (U2OS; [7]): 91%
- Population Pyknosed Nuclei (%) (U2OS; [7]): 25%
- Population Tubulin-Different-Phenotype (%) (U2OS; [7]): 98%
- Total Cell Count (U2OS; [7]): 119
- Population Apoptotic (%) (U2OS; [8]): 42%
- Population Fragmented Nuclei (%) (U2OS; [8]): 9%
- Population Healthy Nuclei (%) (U2OS; [8]): 67%
- Population Hoechst High Intensity Objects (%) (U2OS; [8]): 6%
- Population Membrane Permeable-Phenotype (%) (U2OS; [8]): 30%
- Population Mitochondria Different-Phenotype (%) (U2OS; [8]): 71%
- Population Mitotic Cells (%) (U2OS; [8]): 57%
- Population Normal (%) (U2OS; [8]): 93%
- Population Pyknosed Nuclei (%) (U2OS; [8]): 22%
- Population Tubulin-Different-Phenotype (%) (U2OS; [8]): 95%
- Total Cell Count (U2OS; [8]): 66
- Population Apoptotic (%) (U2OS; [9]): 38%
- Population Fragmented Nuclei (%) (U2OS; [9]): 10%
- Population Healthy Nuclei (%) (U2OS; [9]): 82%
- Population Hoechst High Intensity Objects (%) (U2OS; [9]): 5%
- Population Membrane Permeable-Phenotype (%) (U2OS; [9]): 2%
- Population Mitochondria Different-Phenotype (%) (U2OS; [9]): 2%
- Population Mitotic Cells (%) (U2OS; [9]): 61%
- Population Normal (%) (U2OS; [9]): 94%
- Population Pyknosed Nuclei (%) (U2OS; [9]): 7%
- Population Tubulin-Different-Phenotype (%) (U2OS; [9]): 4%
- Total Cell Count (U2OS; [9]): 190
- Population Apoptotic (%) (U2OS; [10]): 20%
- Population Fragmented Nuclei (%) (U2OS; [10]): 3%
- Population Healthy Nuclei (%) (U2OS; [10]): 86%
- Population Hoechst High Intensity Objects (%) (U2OS; [10]): 4%
- Population Membrane Permeable-Phenotype (%) (U2OS; [10]): 4%
- Population Mitochondria Different-Phenotype (%) (U2OS; [10]): 13%
- Population Mitotic Cells (%) (U2OS; [10]): 80%
- Population Normal (%) (U2OS; [10]): 95%
- Population Pyknosed Nuclei (%) (U2OS; [10]): 10%
- Population Tubulin-Different-Phenotype (%) (U2OS; [10]): 9%
- Total Cell Count (U2OS; [10]): 98
- Population Apoptotic (%) (U2OS; [11]): 59%
- Population Fragmented Nuclei (%) (U2OS; [11]): 17%
- Population Healthy Nuclei (%) (U2OS; [11]): 58%
- Population Hoechst High Intensity Objects (%) (U2OS; [11]): 10%
- Population Membrane Permeable-Phenotype (%) (U2OS; [11]): 32%
- Population Mitochondria Different-Phenotype (%) (U2OS; [11]): 67%
- Population Mitotic Cells (%) (U2OS; [11]): 40%
- Population Normal (%) (U2OS; [11]): 89%
- Population Pyknosed Nuclei (%) (U2OS; [11]): 24%
- Population Tubulin-Different-Phenotype (%) (U2OS; [11]): 100%
- Total Cell Count (U2OS; [11]): 123
- Population Apoptotic (%) (U2OS; [12]): 55%
- Population Fragmented Nuclei (%) (U2OS; [12]): 13%
- Population Healthy Nuclei (%) (U2OS; [12]): 60%
- Population Hoechst High Intensity Objects (%) (U2OS; [12]): 11%
- Population Membrane Permeable-Phenotype (%) (U2OS; [12]): 52%
- Population Mitochondria Different-Phenotype (%) (U2OS; [12]): 42%
- Population Mitotic Cells (%) (U2OS; [12]): 44%
- Population Normal (%) (U2OS; [12]): 88%
- Population Pyknosed Nuclei (%) (U2OS; [12]): 26%
- Population Tubulin-Different-Phenotype (%) (U2OS; [12]): 97%
- Total Cell Count (U2OS; [12]): 78
